Screens as filed in PubChem.
A selection: hits, their analogues and other compounds. The true share with any hit is near 2.8%.
SIRT5 block: SIRT5 desuccinylase inhibitors, primary screen, biochemical, fluorescence imaging, single point, set 5; inhibition, % at 15 µM; 1.1% of 330,000 active; AID 652115, 2013; Purified SirT5, succinyl-peptide AMC, trypsin-coupled fluorescence; NAD-dependent protein deacylase sirtuin-5, mitochondrial (Homo sapiens), Q9NXA8; in the data active means inhibition above about 15%; inconclusive means no clear call, values can overlap the other calls
E-sel inducer: E-selectin induction in HUVECs, primary screen, imaging, HUVEC, immunofluorescence imaging, single point. 0.37% of 260,000 active. P16581. normalized: neutral wells 0, TNF-alpha wells 100. activation, % at 7.58 µM. AID 686992, 2013;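 active means mean E-selectin-positive cell signal at least 10% of the positive control, reached in at least 60% of replicates, without over 20% cell loss; inconclusive means no rule given, readout overlaps actives, possibly toxicity-flagged; inactive means the rest, including those meeting only one limit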
Target sequence (P16581 whole entry, looked up): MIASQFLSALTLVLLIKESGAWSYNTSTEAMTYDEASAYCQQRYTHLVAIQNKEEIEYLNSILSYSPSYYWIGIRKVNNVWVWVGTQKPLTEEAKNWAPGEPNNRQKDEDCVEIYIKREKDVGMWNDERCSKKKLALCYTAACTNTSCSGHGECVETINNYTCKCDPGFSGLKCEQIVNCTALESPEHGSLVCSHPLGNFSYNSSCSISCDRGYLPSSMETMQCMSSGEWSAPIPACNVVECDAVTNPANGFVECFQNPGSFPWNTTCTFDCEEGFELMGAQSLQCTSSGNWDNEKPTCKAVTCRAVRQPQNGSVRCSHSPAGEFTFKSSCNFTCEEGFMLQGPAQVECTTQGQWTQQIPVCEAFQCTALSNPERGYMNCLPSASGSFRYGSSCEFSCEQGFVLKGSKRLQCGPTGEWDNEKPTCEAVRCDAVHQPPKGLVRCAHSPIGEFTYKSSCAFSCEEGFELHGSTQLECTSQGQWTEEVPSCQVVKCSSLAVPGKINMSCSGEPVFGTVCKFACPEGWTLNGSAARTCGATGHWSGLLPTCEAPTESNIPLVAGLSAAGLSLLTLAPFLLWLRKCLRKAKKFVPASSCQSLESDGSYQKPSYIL
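System: HUVEC / Compound: single concentration / Signal: immunofluorescence imaging / Read-out: percent E-selectin-positive cells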
DENV2 CPE: inhibitors of DENV2 cytopathic effect, primary screen, cell-based, plate reader, single concentration. DENV2-infected cells, cytopathic effect rescue. CPE inhibition, % at 9.99 µM. AID 651640, 2012. 1.7% of 350,000 active; in the data active means CPE inhibition above about 20%, passing the limit was not always enough; inconclusive means no clear call, values can overlap the other calls; tested in BHK-21 cells;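 further: 0% = median of neutral control wells and 100% = median of positive control wells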
* hit, by the source's call; ? = inconclusive; / = no result given; ! = not active in a repeat.

SMILES	SIRT5 block	E-sel inducer	DENV2 CPE
Cc1ccc(Nc2ccc(N)cc2S(=O)(=O)O)cc1	56.3*	/	-4.4
CC=Cc1ccc2n(c1=O)C[C@H]1[C@H](CO)[C@@H](C(=O)NC3CCC3)[C@@H]2N1Cc1ccccc1 (mixture of isomers)	-7.0	-0.7	-2.8
CC(C)C1Nc2c(O)cc(Cl)c([N+](=O)[O-])c2C2C=CCC21 (centres undefined)	-2.0	/	-7.7
C[C@H](CO)N1C[C@H](C)[C@@H](CN(C)CC2CC2)Oc2ccc(NS(=O)(=O)c3ccc(Cl)cc3)cc2CC1=O	2.1	1.6	5.7
Cc1cnc(CNC(=O)C2CCC(=O)N(Cc3ccc(Cl)cc3)C2)[nH]1 (centres undefined)	-5.0	-0.9	71.9*
CO[C@@H]1CN(C)C(=O)c2ccc(NS(=O)(=O)CC(F)(F)F)cc2OC[C@@H](C)N(Cc2ccccn2)C[C@H]1C	4.6	0.2	-0.3
COc1ccc(NC(=O)Nc2ccc3c(c2)C(=O)N([C@H](C)CO)C[C@H](C)[C@@H](CN(C)S(C)(=O)=O)O3)cc1	-0.6	-0.2	25.6*!
CC1(C)CC(NC(=O)C2CCC(=O)N(C3CC3)C2)CC(C)(C)C1 (centres undefined)	36.1*	1.6	0.8
C/C=C/c1ccc2c(c1)O[C@@H](CN(C)C(=O)CC)[C@H](C)CN([C@@H](C)CO)S2(=O)=O	-1.9	1.1	-2.0
C[C@@H]1CN([C@@H](C)CO)C(=O)c2cc(NC(=O)c3ccncc3)ccc2O[C@@H](C)CCCCO[C@@H]1CN(C)C(=O)C1CCCCC1	2.3	0.8	-6.0
C[C@@H]1CCCCO[C@H](CN(C)S(=O)(=O)c2ccc(F)cc2)[C@@H](C)CN([C@H](C)CO)C(=O)c2cc(NC(=O)CCCN(C)C)ccc2O1	2.8	-0.3	34.3*
COc1ccccc1C(=O)Nc1ccc(Br)c2cccnc12	-1.6	/	-3.6
COc1ccc(S(=O)(=O)Nc2ccc3c(c2)C(=O)N([C@H](C)CO)C[C@H](C)[C@H](CN(C)C(=O)Nc2ccc(C(F)(F)F)cc2)OCCCC[C@@H](C)O3)cc1	/	0.0	-7.1
C[C@H](CO)N1C[C@H](C)[C@@H](CN(C)C(=O)Nc2ccccc2)Oc2c(NC(=O)NC3CCCCC3)cccc2C1=O	3.1	0.1	63.5*
O=C(O)C[C@H]1C=C[C@H](NC(=O)CCN2CCCCC2)[C@@H](CO)O1	-1.2	0.1	6.5
O=C1CN(C(=O)c2ccccc2F)C(c2ccccc2)c2cc(F)ccc2N1 (centres undefined)	-1.1	/	-2.1
O=C(NCCS(=O)(=O)N1CCN(c2ccccc2)CC1)C1CCCC1	-0.7	/	?
C[C@H]1CN([C@@H](C)CO)C(=O)c2cc(NC(=O)C3CC3)ccc2O[C@H]1CN(C)C	-4.3	0.1	-3.9
C[C@@H]1CN([C@H](C)CO)C(=O)c2cccc(NS(C)(=O)=O)c2O[C@H]1CN(C)Cc1ccc(Oc2ccccc2)cc1	3.4	3.8	4.7
CCOC(=O)C1Nc2ccc(C)cc2C2C=CCC12 (centres undefined)	-1.7	0.5	1.1
C[C@H]1CN([C@@H](C)CO)C(=O)c2cccc(NC(=O)Nc3ccc4c(c3)OCO4)c2O[C@@H]1CN(C)Cc1ccccc1	7.4	0.3	39.2*
C[C@@H]1CN([C@H](C)CO)C(=O)Cc2cc(NS(=O)(=O)c3ccc(Cl)cc3)ccc2O[C@@H]1CN(C)Cc1ccc(Cl)c(Cl)c1	16.0*	-0.7	-0.6
O=C(C[C@H]1C=C[C@H](NC(=O)C2CC2)[C@@H](CO)O1)NCc1ccncc1	-3.7	0.1	4.3
O=C(NCc1ccccn1)C1CCC(=O)N(Cc2ccc(Cl)cc2)C1 (centres undefined)	37.5*	0.2	10.0
CSc1nc(Cl)c(Br)c(Nc2c[nH]c(=O)[nH]c2=O)n1	/	-0.1	51.7*
SMILES	SIRT5 block	E-sel inducer	DENV2 CPE
c1ccc2c(c1)ccc1ccccc12	5.3	/	-5.8
Cc1cccc(N2CCN(C(=O)COc3ccc4c(C)cc(=O)oc4c3C)CC2)c1C	19.2*	0.5	1.2
COc1ccc2c3c([nH]c2c1)[C@@H](CO)N(Cc1nccs1)CC31CCN(C(=O)C2CCOCC2)CC1	1.8	0.0	3.2
Cn1c(=O)c2c(nc(CCc3ccccc3)n2C)n(C)c1=O	/	-1.1	-0.7
C[C@H](CO)N1C[C@H](C)[C@@H](CN(C)C(=O)Nc2ccccc2)Oc2c(cccc2N(C)C)C1=O	-10.0	0.1	1.9
C[C@H](CO)N1C[C@H](C)[C@@H](CN(C)Cc2ccc(-c3ccccc3)cc2)Oc2ccc(NS(=O)(=O)c3ccc(F)cc3)cc2C1=O	4.2	1.2	0.6
NC(=O)c1ccccc1NC(=O)COC(=O)C1(c2ccccc2)CC1	-2.6	/	32.4*
Cc1cc(C(=O)Nc2cccc3c2O[C@@H](CN(C)C(=O)NC2CCCCC2)[C@H](C)CN([C@H](C)CO)C3=O)n(C)n1	-5.1	-16.5	-4.5
COc1ccccc1N1CC(C(=O)Nc2nnc(SCc3ccccn3)s2)CC1=O (centres undefined)	/	2.3	/
C[C@@H]1CCCCO[C@@H](CN(C)C(=O)Nc2cccc3ccccc23)[C@H](C)CN([C@H](C)CO)C(=O)c2cc(NC(=O)Nc3ccc4c(c3)OCO4)ccc2O1	9.5	-0.2	1.6
C=C(C(=O)O)C(CCCCCC)C(=O)O (centres undefined)	-0.7	/	89.9*
C[C@@H]1CCCCO[C@@H](CN(C)Cc2ccccc2)[C@@H](C)CN([C@@H](C)CO)C(=O)c2cc(NC(=O)Nc3ccc(F)cc3)ccc2O1	5.0	0.6	-1.8
O=S(=O)(c1ccccc1)N1CC[C@H]2[C@H](CO)Nc3ccc(-c4ccccc4F)cc3[C@H]21	/	0.6	/
COc1ccc([Si](C)(C)[C@H]2[C@H](CC(=O)N(CCO)Cc3ccccc3)O[C@@]3(C(=O)N(C)c4ccccc43)[C@@H]2C)cc1	1.8	/	-13.9
NC(c1csc(Nc2cc(NCc3ccco3)ncn2)n1)c1ccccc1Cl (centres undefined)	-1.6	0.2	69.5*
Cc1ccc(S(=O)(=O)N(C)C[C@H]2Oc3c(NC(=O)Nc4ccc5c(c4)OCO5)cccc3C(=O)N([C@H](C)CO)C[C@H]2C)cc1	12.5	0.1	-1.8
C[C@H]1CCCCO[C@@H](CN(C)S(=O)(=O)c2ccccc2)[C@@H](C)CN([C@@H](C)CO)C(=O)c2cc(NS(=O)(=O)c3ccc(F)cc3)ccc2O1	10.7	0.1	5.9
COC(=O)[C@@H]1[C@@H](CO)[C@@H]2Cn3c(ccc(-c4ccccc4)c3=O)[C@@H]2N1CC1CCCCC1	/	-0.9	33.3*
C[C@@H]1CN([C@H](C)CO)C(=O)c2cc(NC(=O)Nc3ccc(C(F)(F)F)cc3)ccc2O[C@@H](C)CCCCO[C@H]1CN(C)Cc1ccccc1	5.0	0.1	-10.6
O=S(=O)(O)c1cc(O)c(N=Nc2ccc(O)cc2O)c2ccccc12	31.4*	65.5*	1.1
Cc1cccc(NCc2n[nH]c(=S)n2-c2ccccc2)c1	-3.4	1.1	14.7
COc1ccc2c3c([nH]c2c1)[C@@H](CO)NCC31CN(Cc2ccccc2F)C1	/	2.4	18.8
